Experimental findings from ChEMBL document CHEMBL2396575, “Curcumin-I Knoevenagel's condensates and their Schiff's bases as anticancer agents: synthesis, pharmacological and simulation studies” (Bioorg Med Chem, 2013) are described below.

The subject of data set [1] is MCF7. As to the kind of experiment: Anticancer activity against wild-type human MCF7 cells assessed as cell viability at 0.01 ug/mL after 24 hrs by MTT assay relative to control. The class given is functional. As to conditions: MCF7, 24 h, read-out: Activity. Summed up:
(§1)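 MCF-7 cells grown in low-glucose DMEM with 10% FBS plus antibiotic/antimycotic. Seeded at 2×10^3 cells/well, incubated 24 h at 37 °C in humidified 5% CO2, then exposed to test compounds for 24 h. Cells washed with PBS, given MTT for 4 h at 37 °C, formazan dissolved in DMSO, absorbance read at 570 nm. Viability taken as the ratio of treated to blank.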
On the technique in general: Tetrazolium assays rely on reduction of a dye to a coloured formazan, in cell work by metabolically active cells.

The test system of data set [2] is MCF7. As to the kind of experiment: Anticancer activity against wild-type human MCF7 cells assessed as cell viability at 1 ug/mL after 24 hrs by MTT assay relative to control. The class given is functional. As to conditions: MCF7, 24 h, read-out: Activity. The gist of the method:
as §1

The subject of data set [3] is MCF7. As to the kind of experiment: Anticancer activity against wild-type human MCF7 cells assessed as cell viability at 0.1 ug/mL after 24 hrs by MTT assay relative to control. The class given is functional. As to conditions: MCF7, 24 h, read-out: Activity. The gist of the method:
as §1

Data set [4] concerns MCF7. Briefly: Anticancer activity against wild-type human MCF7 cells assessed as cell viability at 0.001 ug/mL after 24 hrs by MTT assay relative to control. The class given is functional. As to conditions: MCF7, 24 h, read-out: Activity. Summed up: as §1
Data set [5] can be described thus: Hemolytic activity in rabbit RBC at 100 ug/mL after 3 hrs by colorimetric assay relative to control. As to conditions: rabbit red blood cells (RBC), read-out: Activity. In kind it is ADME, cell-based, Oryctolagus cuniculus, Erythrocyte. The gist of the method:
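Rabbit whole blood diluted 0.1 mL in 0.9 mL PBS, incubated with test compound at 37 °C for 3 h, then centrifuged at 3800 rpm for 15 min. Supernatant mixed with Drabkin's reagent for 15 min, cyanmethemoglobin read at 540 nm against a hemoglobin standard curve. Compound absorbance at 540 nm subtracted. Saline served as negative control, distilled water as positive.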

The subject of data set [6] is DNA. Briefly: Binding affinity to calf thymus DNA assessed as hypochromicity by UV-vis spectroscopic analysis relative to control. In kind it is nucleic-acid assay. Set-up: concentration or dose not given beside the values. The following applies: Bos taurus. Summed up:
(§2)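 Ct-DNA stock in tris–HCl pH 7.2–7.3, stored at 4 °C, used within 4 days; A260/A280 ≥1.8. DNA concentration from ε260 6600 M⁻¹ cm⁻¹. Compound dissolved in methanol (2.0×10^-4 M) and titrated with DNA (0.3–2.1 ×10^-4) in tris–HCl, UV–vis spectra recorded after each addition. Kb from modified Benesi–Hildebrand (Wolfe) equation.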

Data set [7] has as its system MCF7. Briefly: Anticancer activity against wild-type human MCF7 cells assessed as cell viability at 0.0001 ug/mL after 24 hrs by MTT assay relative to control. The class given is functional. As to conditions: MCF7, 24 h, read-out: Activity. Summed up:
as §1

The subject of data set [8] is DNA. As to the kind of experiment: Binding affinity to calf thymus DNA by Benessi-Hilderbrand equation. In kind it is nucleic-acid assay. The following applies: Bos taurus. The gist of the method:
as §2

In the case of `COc1cc(/C=C/C(=N\NC(N)=O)C(=Cc2cn(-c3ccccc3)nc2-c2cccc([N+](=O)[O-])c2)C(/C=C/c2ccc(O)c(OC)c2)=N/NC(N)=O)ccc1O`, the viability at 0.01 µg/mL in the data set with MCF7 [1] amounted to 86%. In addition, the viability at 1 µg/mL in the data set with MCF7 [2] stood at 67%. Further, in the data set on MCF7 [3], the viability at 0.1 µg/mL came to 68%. In addition, the viability at 0.001 µg/mL with MCF7 [4] worked out at 89%. In data set [5], the hemolysis at 3 h, 100 ug/mL came to 16%. The Activity with DNA [6] was 9%. Also, the viability at 0.0001 µg/mL with MCF7 [7] turned out to be 91%. Further, the Kb in the data set with DNA [8] is 9.1 ×10⁴ /M.
With `O=Cc1cn(-c2ccccc2)nc1-c1ccc(Cl)cc1`, the viability at 0.01 µg/mL with MCF7 [1] stood at 98%. Besides, the viability at 1 µg/mL in the data set on MCF7 [2] was 59%. The viability at 0.1 µg/mL with MCF7 [3] was found to be 90%. In addition, the viability at 0.001 µg/mL with MCF7 [4] came out at 98%. Moreover, the hemolysis at 3 h, 100 ug/mL in data set [5] was 9%. For the same molecule, the Activity in the data set on DNA [6] worked out at 5.6%. For the same molecule, in the data set on MCF7 [7], the viability at 0.0001 µg/mL came to 100%. This molecule also showed a Kb in the data set on DNA [8] of 7.6 ×10⁴ /M.
`O=Cc1cn(-c2ccccc2)nc1-c1ccc([N+](=O)[O-])cc1`: the viability at 0.01 µg/mL with MCF7 [1] was 86%. The viability at 1 µg/mL with MCF7 [2] came to 80%. In the data set on MCF7 [3], the viability at 0.1 µg/mL was determined as 96%. For the same molecule, in the data set on MCF7 [4], the viability at 0.001 µg/mL was 97%. The hemolysis at 3 h, 100 ug/mL in data set [5] was found to be 7%. Also, in the data set with DNA [6], the Activity worked out at 7.7%. In the data set on MCF7 [7], the viability at 0.0001 µg/mL was determined as 106%. The Kb with DNA [8] stood at 1.9 ×10³ /M.
For `COc1cc(/C=C/C(=N\NC(N)=O)C(=Cc2cn(-c3ccccc3)nc2-c2ccc(Cl)cc2)C(/C=C/c2ccc(O)c(OC)c2)=N/NC(N)=O)ccc1O`, the viability at 0.01 µg/mL in the data set with MCF7 [1] is 81%. Also, the viability at 1 µg/mL in the data set on MCF7 [2] came out at 74%. Moreover, the viability at 0.1 µg/mL with MCF7 [3] was 78%. Further, the viability at 0.001 µg/mL in the data set on MCF7 [4] was found to be 81%. Besides, the hemolysis at 3 h, 100 ug/mL in data set [5] came to 17%. Also, in the data set on DNA [6], the Activity is 11%. Further, in the data set on MCF7 [7], the viability at 0.0001 µg/mL worked out at 87%. For the same molecule, the Kb in the data set with DNA [8] was found to be 8.1 ×10⁵ /M.
On to `COc1cccc2c1C(=O)c1c(O)c3c(c(O)c1C2=O)C[C@@](O)(C(=O)CO)C[C@@H]3O[C@H]1C[C@H](N)[C@H](O)[C@H](C)O1` [DOXORUBICIN], for which the hemolysis at 3 h, 100 ug/mL in data set [5] was found to be 42%.
Turning to `COc1cc(/C=C/C(=O)C(=Cc2cn(-c3ccccc3)nc2-c2ccc(Cl)cc2)C(=O)/C=C/c2ccc(O)c(OC)c2)ccc1O`, in the data set on MCF7 [1], the viability at 0.01 µg/mL worked out at 75%. Also, in the data set on MCF7 [2], the viability at 1 µg/mL is 65%. The viability at 0.1 µg/mL with MCF7 [3] came to 72%. The viability at 0.001 µg/mL with MCF7 [4] was 81%. For the same molecule, the hemolysis at 3 h, 100 ug/mL in data set [5] was found to be 16%. Further, in the data set on DNA [6], the Activity came out at 8.1%. Moreover, in the data set on MCF7 [7], the viability at 0.0001 µg/mL was determined as 95%. This molecule also gave a Kb in the data set with DNA [8] of 7.8 ×10⁵ /M.
Regarding `COc1cc(/C=C/C(=O)C(=Cc2cn(-c3ccccc3)nc2-c2ccccc2O)C(=O)/C=C/c2ccc(O)c(OC)c2)ccc1O`, in the data set with MCF7 [1], the viability at 0.01 µg/mL was determined as 93%. In addition, in the data set with MCF7 [2], the viability at 1 µg/mL was determined as 88%. For the same molecule, the viability at 0.1 µg/mL in the data set on MCF7 [3] was 91%. Further, the viability at 0.001 µg/mL with MCF7 [4] amounted to 97%. The hemolysis at 3 h, 100 ug/mL in data set [5] amounted to 20%. For the same molecule, the Activity in the data set on DNA [6] worked out at 13%. The viability at 0.0001 µg/mL in the data set on MCF7 [7] was found to be 100%. In the data set with DNA [8], this molecule displayed a Kb of 2.1 ×10⁴ /M.
For the molecule `O=Cc1cn(-c2ccccc2)nc1-c1cccc([N+](=O)[O-])c1`, in the data set on MCF7 [1], the viability at 0.01 µg/mL came to 89%. The viability at 1 µg/mL in the data set on MCF7 [2] came out at 75%. Also, the viability at 0.1 µg/mL in the data set with MCF7 [3] amounted to 86%. Moreover, in the data set with MCF7 [4], the viability at 0.001 µg/mL is 89%. Also, the hemolysis at 3 h, 100 ug/mL in data set [5] turned out to be 10%. The Activity in the data set with DNA [6] is 5.2%. In addition, the viability at 0.0001 µg/mL in the data set with MCF7 [7] came out at 89%. The Kb with DNA [8] was 2.5 ×10³ /M.
Take `O=Cc1cn(-c2ccccc2)nc1-c1ccccc1O`: in the data set on MCF7 [1], the viability at 0.01 µg/mL stood at 92%. Further, the viability at 1 µg/mL with MCF7 [2] came to 79%. The viability at 0.1 µg/mL in the data set with MCF7 [3] is 73%. Moreover, the viability at 0.001 µg/mL with MCF7 [4] stood at 97%. Moreover, the hemolysis at 3 h, 100 ug/mL in data set [5] is 18%. Also, the Activity in the data set on DNA [6] is 6.2%. In addition, in the data set with MCF7 [7], the viability at 0.0001 µg/mL worked out at 96%. This molecule also returned a Kb in the data set with DNA [8] of 1.4 ×10³ /M.
`COc1cc(/C=C/C(=O)C(=Cc2cn(-c3ccccc3)nc2-c2cccc([N+](=O)[O-])c2)C(=O)/C=C/c2ccc(O)c(OC)c2)ccc1O`: the viability at 0.01 µg/mL with MCF7 [1] turned out to be 88%. In addition, the viability at 1 µg/mL in the data set on MCF7 [2] was 70%. Besides, the viability at 0.1 µg/mL with MCF7 [3] came out at 85%. For the same molecule, the viability at 0.001 µg/mL in the data set with MCF7 [4] is 96%. Also, in data set [5], the hemolysis at 3 h, 100 ug/mL worked out at 14%. In addition, the Activity with DNA [6] was found to be 29%. The viability at 0.0001 µg/mL in the data set on MCF7 [7] amounted to 99%. The same molecule displayed a Kb in the data set with DNA [8] of 9.4 ×10⁴ /M.
For `COc1cc(/C=C/C(=N\NC(N)=O)C(=Cc2cn(-c3ccccc3)nc2-c2ccccc2O)C(/C=C/c2ccc(O)c(OC)c2)=N/NC(N)=O)ccc1O`, the viability at 0.01 µg/mL with MCF7 [1] worked out at 91%. Moreover, the viability at 1 µg/mL with MCF7 [2] stood at 87%. Besides, the viability at 0.1 µg/mL in the data set on MCF7 [3] came to 86%. Also, the viability at 0.001 µg/mL in the data set on MCF7 [4] amounted to 91%. Moreover, in data set [5], the hemolysis at 3 h, 100 ug/mL was 25%. Also, in the data set with DNA [6], the Activity came to 10%. For the same molecule, the viability at 0.0001 µg/mL in the data set with MCF7 [7] was found to be 92%. Moreover, the Kb in the data set on DNA [8] turned out to be 3 ×10⁴ /M.
Regarding `COc1cc(/C=C/C(=N\NC(N)=O)C(=Cc2cn(-c3ccccc3)nc2-c2ccc([N+](=O)[O-])cc2)C(/C=C/c2ccc(O)c(OC)c2)=N/NC(N)=O)ccc1O`, the viability at 0.01 µg/mL in the data set on MCF7 [1] was found to be 95%. Further, the viability at 1 µg/mL in the data set with MCF7 [2] came to 98%. The viability at 0.1 µg/mL in the data set with MCF7 [3] was determined as 92%. Also, in the data set with MCF7 [4], the viability at 0.001 µg/mL came out at 105%. In addition, the hemolysis at 3 h, 100 ug/mL in data set [5] was 11%. Further, the Activity in the data set on DNA [6] came out at 8%. Also, the viability at 0.0001 µg/mL in the data set on MCF7 [7] came out at 110%. For the same molecule, the Kb in the data set on DNA [8] came to 2.6 ×10⁴ /M.
Regarding `COc1cc(/C=C/C(=O)C(=Cc2cn(-c3ccccc3)nc2-c2ccc([N+](=O)[O-])cc2)C(=O)/C=C/c2ccc(O)c(OC)c2)ccc1O`, in the data set with MCF7 [1], the viability at 0.01 µg/mL is 95%. Besides, in the data set with MCF7 [2], the viability at 1 µg/mL was found to be 90%. Moreover, the viability at 0.1 µg/mL in the data set on MCF7 [3] was 92%. In the data set with MCF7 [4], the viability at 0.001 µg/mL turned out to be 98%. Further, in data set [5], the hemolysis at 3 h, 100 ug/mL was 10%. In the data set on DNA [6], the Activity is 12.3%. Also, the viability at 0.0001 µg/mL with MCF7 [7] was 98%. The Kb in the data set on DNA [8] amounted to 1.4 ×10⁴ /M.
